According to PMC3577957 (Insect biochemistry and molecular biology, 2012):
Marks after values point to notes of the source that are not given here.

Assays:
Hv-mEH1 [1] = biological target: T1, Hv-mEH1 (Chloridea virescens, UniProt L7R9X8); assay: Fluorescent substrate assay, Hv-mEH1; format: biochemical, Heliothis virescens; conditions: 50 mM Tris-HCl, pH 8.0, 5 μM substrate (25 μM for CMNGC), 100 μM OTFP, 1% DMSO, 0.1 mg ml^−1 BSA, 30°C
Method in brief: (§1)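 Enzyme was microsomal fraction from High Five cells infected with recombinant baculovirus (MOI 0.5, 27°C, 65 h p.i.), solubilized with 0.5% Triton X-100, and taken as the 163,000 xg supernatant. Enzyme was preincubated 5 min with OTFP before α-cyanoester/carbonate epoxide substrate was added. Fluorescence (ex 330/em 465 nm) was read every 30 s for 10 min. Aldehyde product was quantified against a 6-methoxy-2-naphthaldehyde standard curve. No-OTFP controls measured ester hydrolysis. Quadruplicate wells, ≥3 plates.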

MsJHEH [2] = biological target: T2, MsJHEH (Manduca sexta, UniProt Q25489); assay: Fluorescent substrate assay, MsJHEH; format: biochemical; conditions: 50 mM Tris-HCl, pH 8.0, 5 μM substrate (25 μM for CMNGC), 100 μM OTFP, 1% DMSO, 0.1 mg ml^−1 BSA, 30°C
T2 sequence (Q25489 1-462): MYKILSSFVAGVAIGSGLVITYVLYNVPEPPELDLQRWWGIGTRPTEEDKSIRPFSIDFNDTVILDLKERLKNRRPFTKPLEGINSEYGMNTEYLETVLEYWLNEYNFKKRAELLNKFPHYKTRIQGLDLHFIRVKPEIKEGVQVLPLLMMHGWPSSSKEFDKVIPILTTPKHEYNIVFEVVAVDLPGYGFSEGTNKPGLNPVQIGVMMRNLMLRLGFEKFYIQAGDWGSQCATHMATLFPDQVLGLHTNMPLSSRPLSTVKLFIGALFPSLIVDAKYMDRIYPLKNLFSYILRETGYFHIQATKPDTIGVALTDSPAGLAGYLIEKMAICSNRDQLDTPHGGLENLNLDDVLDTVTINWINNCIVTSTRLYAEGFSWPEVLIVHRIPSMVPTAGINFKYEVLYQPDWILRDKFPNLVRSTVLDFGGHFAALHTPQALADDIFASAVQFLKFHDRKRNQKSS
Method in brief: as §1

[3] = biological target: T3, hmEH (human microsomal EH, EPHX1) (Homo sapiens, UniProt P07099); assay: Fluorescent substrate assay, hmEH; format: biochemical; conditions: 50 mM Tris-HCl, pH 8.0, 5 μM substrate, 100 μM OTFP, 1% DMSO, 0.1 mg ml^−1 BSA, 30°C
T3 sequence (P07099 1-455): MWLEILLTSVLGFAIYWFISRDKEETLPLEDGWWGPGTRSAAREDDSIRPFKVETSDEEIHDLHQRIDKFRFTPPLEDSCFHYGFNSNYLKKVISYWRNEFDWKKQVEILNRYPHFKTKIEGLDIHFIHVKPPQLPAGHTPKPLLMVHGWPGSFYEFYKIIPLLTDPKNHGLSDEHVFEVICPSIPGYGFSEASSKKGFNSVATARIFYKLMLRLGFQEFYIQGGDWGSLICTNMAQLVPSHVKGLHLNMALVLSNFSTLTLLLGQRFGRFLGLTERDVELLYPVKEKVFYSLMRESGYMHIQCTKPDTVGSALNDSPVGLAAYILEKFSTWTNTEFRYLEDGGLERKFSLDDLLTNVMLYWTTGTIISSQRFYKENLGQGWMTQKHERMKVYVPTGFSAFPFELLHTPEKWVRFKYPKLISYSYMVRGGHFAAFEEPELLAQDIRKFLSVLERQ

Hv-mEH1 [4] = biological target: T1, Hv-mEH1; assay: Partition assay with radiolabeled general epoxide substrates, Hv-mEH1; format: biochemical, Heliothis virescens; conditions: 100 mM sodium phosphate, pH 8.0, 50 μM substrate, 1% ethanol, 0.1 mg ml^−1 BSA, 30°C; corrected for background hydrolysis
Method in brief: (§2)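 Microsomal enzyme came from baculovirus-infected High Five cells (MOI 0.5, 65 h p.i., Triton X-100 extract, 163,000 xg supernatant). Partition assay used tritium-labeled cis-stilbene oxide, trans-stilbene oxide or t-DPPO. Enzyme amount was set so at most 15% of substrate was hydrolyzed. Assays were run in triplicate and repeated at least three times. Results are mean ± standard deviation.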

MsJHEH [5] = biological target: T2, MsJHEH; assay: Partition assay with radiolabeled general epoxide substrates, MsJHEH; format: biochemical; conditions: 100 mM sodium phosphate, pH 8.0, 50 μM substrate, 1% ethanol, 0.1 mg ml^−1 BSA, 30°C; corrected for background hydrolysis
Method in brief: as §2

[6] = biological target: T3, hmEH (human microsomal EH, EPHX1); conditions: 25 μM CMNGC; ref Morisseau et al., 2011; cited from earlier work
Hv-mEH1 [7] = biological target: T1, Hv-mEH1; assay: JH III partition assay and kinetic constant determination, Hv-mEH1; format: biochemical, Heliothis virescens
Method in brief: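 Recombinant enzyme expressed in baculovirus-infected High Five cells (MOI 0.5, 27°C, harvested 65 h p.i.). Used the Triton X-100-solubilized microsomal supernatant. Tritiated JH III partition assay at eight concentrations (96 to 11,190 nM), with 1% ethanol and 0.1 mg ml−1 BSA. Ran 5 to 30 min with ≤15% hydrolysis, non-enzymatic background subtracted. KM/Vmax fitted by enzyme kinetics, triplicate, repeated three times.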

MsJHEH [8] = biological target: T2, MsJHEH; conditions: cited from earlier work
Bommo-JHEH = conditions: ref Zhang et al., 2005; cited from earlier work

Row | SMILES | Specific Activity Hv-mEH1 with fluorescent substrates (Hv-mEH1 [1]) | Specific Activity MsJHEH with fluorescent substrates (MsJHEH [2]) | Specific Activity hmEH with fluorescent substrates [3] | Specific Activity Hv-mEH1 (Hv-mEH1 [4]) | Specific Activity MsJHEH (MsJHEH [5]) | further results
1 | CCC[C@@H]1O[C@H]1CC(=O)OC(C#N)c1ccc2cc(OC)ccc2c1 (relative stereo) [MNHE, cyano(2-methoxynaphthalen-6-yl)methyl trans-2-(3-propyloxiran-2-yl)acetate] | 1,180 ± 8 nmol min^−1 mg^−1 | 38 ± 3 nmol/min/mg | < 1.0 nmol/min/mg | – | – | –
2 | COc1ccc2cc(C(C#N)OC(=O)OC[C@@H]3O[C@H]3c3ccccc3)ccc2c1 (relative stereo) [MNPC, cyano(6-methoxy-naphthalen-2-yl)methyl trans-[(3-phenyloxiran-2-yl)methyl] carbonate] | 816 ± 140 nmol/min/mg | 29 ± 18 nmol/min/mg | < 1.0 nmol/min/mg | – | – | –
3 | COc1ccc2cc(C(C#N)OC(=O)C[C@@H]3O[C@H]3c3ccccc3)ccc2c1 (relative stereo) [MNPE, cyano(2-methoxynaphthalen-6-yl)methyl trans-(2-(3-phenyloxiran-2-yl))acetate] | 138 ± 9 nmol/min/mg | 8.9 ± 0.4 nmol/min/mg | < 1.0 nmol/min/mg | – | – | –
4 | CC[C@@H]1O[C@H]1COC(=O)OC(C#N)c1ccc2cc(OC)ccc2c1 (relative stereo) [MNPEC, cyano-(6-methoxy-naphthalen-2-yl)-methyl trans-((3-ethyl-oxiran-2-yl)methyl) carbonate] | 122 ± 11 nmol/min/mg | 0.8 ± 0.1 nmol/min/mg | < 1.0 nmol/min/mg | – | – | –
5 | c1ccc([C@@H]2O[C@H]2c2ccccc2)cc1 (relative stereo) [t-SO, trans-stilbene oxide] | – | – | – | 0.3 ± 0.01 nmol/min/mg | 2.1 ± 0.3 nmol/min/mg | –
6 | COc1ccc2cc(C(C#N)OC(=O)OCC3CO3)ccc2c1 (stereo not drawn) [CMNGC, cyano(6-methoxy-naphthalen-2-yl)methyl oxiran-2-ylmethyl carbonate] | 0.03 ± 0.001 nmol/min/mg | 3.3 ± 0.2 nmol/min/mg | – | – | – | Specific Activity hmEH with CMNGC [6]: 25 ± 2 ^b nmol min^−1 mg^−1
7 | COC(=O)/C=C(\C)CC/C=C(\C)CC[C@H]1OC1(C)C [JH III, juvenile hormone (JH) III] | – | – | – | – | – | specificity constant (kcat/KM ratio) of Hv-mEH1 for JH III (Hv-mEH1 [7]): 630 M⁻¹ s⁻¹; Vmax of Hv-mEH1 for JH III (Hv-mEH1 [7]; 100 mM sodium phosphate, pH 8.0, 30°C, JH III diol formed): 1.7 ± 0.1 nmol/min/mg; kcat of Hv-mEH1 for JH III (Hv-mEH1 [7]; calculated using estimated molecular mass of 53.1 kDa): 0.002 s⁻¹; Vmax of MsJHEH for JH III (MsJHEH [8]; ref Severson et al., 2002): 59 nmol/min/mg; specificity constant of MsJHEH for JH III (MsJHEH [8]; ref Touhara and Prestwich, 1993): 290000 M⁻¹ s⁻¹; specificity constant of Bommo-JHEH for JH III (Bommo-JHEH): 77000 M⁻¹ s⁻¹
8 | COc1ccc2cc(C(C#N)OC(=O)OCC3OC3(C)C)ccc2c1 (stereo not drawn) [MNiPC, cyano-(6-methoxy-naphthalen-2-yl)-methyl 3,3-dimethyl-oxiranylmethyl carbonate] | 3.7 ± 1.1 nmol/min/mg | 1.3 ± 0.5 nmol/min/mg | < 1.0 nmol/min/mg | – | – | –
9 | c1ccc([C@H]2O[C@H]2c2ccccc2)cc1 [c-SO, cis-stilbene oxide] | – | – | – | 45.8 ± 7.0 nmol/min/mg | 3.7 ± 0.5 nmol/min/mg | –
10 | c1ccc(CC2OC2c2ccccc2)cc1 (stereo not drawn) [t-DPPO, trans-diphenylpropene oxide] | – | – | – | 0.1 ± 0.04 nmol/min/mg | 18.3 ± 4.0 nmol/min/mg | –
